{"source": "ChEMBL document CHEMBL4673252", "about": "“Discovery and Early Clinical Development of Isobutyl 1-[8-Methoxy-5-(1-oxo-3H-isobenzofuran-5-yl)-[1,2,4]triazolo[1,5-a]pyridin-2-yl]cyclopropanecarboxylate (LEO 39652), a Novel \"Dual-Soft\" PDE4 Inhibitor for Topical Treatment of Atopic Dermatitis” (J Med Chem, 2020)", "key": {"[1]": {"test": "Half life in human whole blood at 0.1 uM by LC-MS/MS analysis", "format": "ADME, tissue-based"}, "[2]": {"system": "TK6", "test": "Genotoxicity in human TK6 cells in absence of S9 fraction by GreenScreen assay", "format": "toxicity, cell-based"}, "[3]": {"test": "Half life in human keratinocytes at 1 uM by LC-MS/MS analysis", "format": "ADME, cell-based, Keratinocyte", "how_it_was_run": "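Plated human epidermal keratinocytes (1 × 10⁴ cells/well) with 1 μM compound in duplicate for up to 24 h; sampled at 0, 1, 2, 4, 24 h, acetonitrile precipitation, LC-MS/MS. Controls in growth medium. Half-life reported.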"}, "[4]": {"test": "Clearance in human liver microsomes at 0.5 uM incubated for 40 mins in presence of NADPH by LC-MS/MS analysis", "format": "ADME, Microsome", "settings": "read-out: CLH", "how_it_was_run": "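Human liver microsomes (0.5 mg/mL) with 1 mM NADPH and 0.5 μM test compound, incubated for 40 min. Samples were taken before NADPH and at 5, 10, 20, 40 min, quenched with cold acetonitrile containing internal standard, and analysed by LC-MS/MS. Control incubations in buffer and without NADPH. Apparent clearance was calculated from depletion.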"}, "[5]": {"test": "AUC (0 to 24 hrs) in human patient with atopic dermatitis at 0.25% dosed topically as lipid cream", "format": "ADME, organism-based", "set-up": "time < 24 hr, dose 0.25 %", "settings": "in vivo, topical or ocular"}, "[6]": {"test": "Clearance in human hepatocytes at 10 uM by UPLC/TOF-MS analysis", "format": "ADME, cell-based, Hepatocyte"}, "[7]": {"test": "Drug exposure in skin of Gottingen mini pig at 0.1% dosed topically as monoglyceride cream measured after 24 hrs by LC-MS/MS analysis", "format": "ADME, organism-based, Sus scrofa domesticus, Skin of body", "settings": "in vivo, topical_or_ocular", "how_it_was_run": "(§1)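 Female Göttingen minipigs received single topical application of 1 or 2.5 mg/g monoglyceride cream at 10 μL/cm² over 4 cm² of belly/flank; excess removed. At 24 h sites were tape stripped (2 + 10 strips), 8 mm punch biopsies were taken and snap frozen, then homogenized, acetonitrile precipitated and analysed by LC-MS/MS; n = 2.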"}, "[8]": {"test": "Half life in cynomolgus monkey whole blood at 0.1 uM by LC-MS/MS analysis", "format": "ADME, tissue-based, Macaca fascicularis"}, "[9]": {"test": "Drug metabolism in rat whole blood assessed as 4-[2-(1-Carboxycyclopropyl)-8-methoxy-[1,2,4]triazolo[1,5-a]-pyridin-5-yl]-2-(hydroxymethyl)benzoic Acid formation at 0.1 uM measured up to 120 mins by LC-MS/MS analysis", "format": "ADME, tissue-based", "settings": "2 h"}, "[10]": {"test": "Cmax in human patient with atopic dermatitis at 0.25% dosed topically as lipid cream", "format": "ADME, organism-based", "set-up": "dose 0.25 %", "settings": "in vivo, topical or ocular"}, "[11]": {"test": "Drug exposure in of Isobutyl 1-[8-Methoxy-5-(1-oxo-3H-isobenzofuran-5-yl)-[1,2,4]-triazolo[1,5-a]pyridin-2-yl]cyclopropanecarboxylate dosed Gottingen mini pig assessed as ratio of drug level to total AUC at 0.5 to 2 mg/kg, iv measured up to 24 hrs by LC-MS/MS analysis", "format": "ADME, organism-based, Sus scrofa domesticus", "settings": "in vivo, dose 0.5-2 mg/kg"}, "[12]": {"test": "Cmax in cynomolgus monkey at 30 mg/kg, sc dosed as single administration", "format": "ADME, organism-based, Macaca fascicularis", "set-up": "route subcutaneous, dose 30 mg/kg", "settings": "in vivo, read-out: Cmax", "how_it_was_run": "(§2)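 Single subcutaneous dose of 30 mg/kg.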"}, "[13]": {"test": "Drug exposure in of Isobutyl 1-[8-Methoxy-5-(1-oxo-3H-isobenzofuran-5-yl)-[1,2,4]-triazolo[1,5-a]pyridin-2-yl]cyclopropanecarboxylate dosed Sprague-Dawley rat assessed as ratio of drug level to total AUC at 0.075 mg/kg, iv measured up to 30 mins by LC-MS/MS analysis", "format": "ADME, organism-based", "settings": "in vivo, 0.5 h", "how_it_was_run": "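Male Sprague Dawley rats (n = 3) received a single iv injection of 0.075 mg/kg (50 μg/mL, 1.5 mL/kg) in 20% cyclodextrin. Blood was taken from the tongue vein at 1, 3, 6, 9, 12, 15 and 30 min into lithium-heparin, diluted 1:1 with heparin water, and analysed by LC-MS/MS for parent and metabolites.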"}, "[14]": {"test": "Half life in mini pig whole blood at 0.1 uM by LC-MS/MS analysis", "format": "ADME, tissue-based, Sus scrofa domesticus"}, "[15]": {"test": "Clearance in mini pig hepatocytes at 10 uM by UPLC/TOF-MS analysis", "format": "ADME, cell-based, Sus scrofa domesticus, Hepatocyte", "settings": "read-out: CLH"}, "[16]": {"test": "AUC (0 to 24 hrs) in cynomolgus monkey at 30 mg/kg, sc dosed as single administration", "format": "ADME, organism-based, Macaca fascicularis", "set-up": "time < 24 hr, route subcutaneous, dose 30 mg/kg", "settings": "in vivo", "how_it_was_run": "as §2"}, "[17]": {"test": "Half life in rat whole blood at 0.1 uM by LC-MS/MS analysis", "format": "ADME, tissue-based"}, "[18]": {"test": "Drug exposure in Isobutyl 1-[8-Methoxy-5-(1-oxo-3H-isobenzofuran-5-yl)-[1,2,4]-triazolo[1,5-a]pyridin-2-yl]cyclopropanecarboxylate dosed cynomolgus monkey assessed as ratio of drug level to total AUC", "format": "ADME, organism-based, Macaca fascicularis", "settings": "in vivo", "how_it_was_run": "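Blood was drawn at 0.25–24 h after infusion start and 6, 12, 24 h after infusion end into EDTA-K3, then plasma stabilized with ascorbic acid. LC-MS/MS quantification of parent and metabolites; noncompartmental PK.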"}, "[19]": {"test": "Drug exposure in skin of Gottingen mini pig at 0.25% dosed topically as monoglyceride cream measured after 24 hrs by LC-MS/MS analysis", "format": "ADME, organism-based, Sus scrofa domesticus, Skin of body", "settings": "in vivo, topical_or_ocular", "how_it_was_run": "as §1"}, "[20]": {"test": "Drug exposure in human assessed as ratio of drug level to total AUC at 0.25% of Isobutyl 1-[8-Methoxy-5-(1-oxo-3H-isobenzofuran-5-yl)-[1,2,4]-triazolo[1,5-a]pyridin-2-yl]cyclopropanecarboxylate dosed via topical administration in lipid cream", "format": "ADME, organism-based", "settings": "in vivo, topical_or_ocular"}, "[21]": {"test": "Phototoxicity in mouse 3T3 cells", "format": "cell-based"}}}
{"smiles": "COc1ccc(-c2ccc3c(c2)COC3=O)n2nc(C3(C(=O)OC4CCOCC4)CC3)nc12", "values": [{"measurement": "half-life at 0.1 µM", "setting": "[1]", "value": 10, "unit": "min"}, {"measurement": "Activity", "setting": "[2]", "value": "Toxic"}, {"measurement": "half-life at 1 µM", "setting": "[3]", "value": "> 720", "unit": "min"}, {"measurement": "CLint scaled at 0.5 µM", "setting": "[4]", "value": 97, "unit": "mL/min/kg"}]}
{"smiles": "COc1ccc(-c2ccc(C(=O)O)c(CO)c2)n2nc(C3(C(=O)OCC(C)C)CC3)nc12", "values": [{"measurement": "AUC(0-t) at 24 h", "setting": "[5]", "value": 4.18, "unit": "ng·h/mL"}, {"measurement": "CLhep predicted at 10 µM", "setting": "[6]", "value": 13, "unit": "mL/min/kg"}, {"measurement": "half-life at 0.1 µM", "setting": "[1]", "value": "> 60", "unit": "min"}, {"measurement": "Drug uptake", "setting": "[7]", "value": 0.6, "unit": "µM"}, {"measurement": "half-life at 0.1 µM", "setting": "[8]", "value": "> 60", "unit": "min"}, {"measurement": "Drug metabolism", "setting": "[9]", "value": "Metabolite_Detected"}, {"measurement": "Cmax", "setting": "[10]", "value": 0.299, "unit": "ng/mL"}, {"measurement": "half-life at 1 µM", "setting": "[3]", "value": "> 720", "unit": "min"}, {"measurement": "Drug uptake", "setting": "[11]", "value": 15, "unit": "%"}, {"measurement": "CLint scaled at 0.5 µM", "setting": "[4]", "value": "> 167", "unit": "mL/min/kg"}, {"measurement": "Cmax", "setting": "[12]", "value": 749, "unit": "ng/mL"}, {"measurement": "Drug uptake", "setting": "[13]", "value": 26, "unit": "%"}, {"measurement": "half-life at 0.1 µM", "setting": "[14]", "value": "> 60", "unit": "min"}, {"measurement": "CLint scaled at 10 µM", "setting": "[15]", "value": 21, "unit": "mL/min/kg"}, {"measurement": "AUC(0-t) at 24 h", "setting": "[16]", "value": 932, "unit": "ng·h/mL"}, {"measurement": "half-life at 0.1 µM", "setting": "[17]", "value": 34, "unit": "min"}, {"measurement": "Drug uptake", "setting": "[18]", "value": 36, "unit": "%"}, {"measurement": "Drug uptake", "setting": "[19]", "value": 2, "unit": "µM"}, {"measurement": "Drug uptake", "setting": "[20]", "value": 12, "unit": "%"}]}
{"smiles": "CC[C@@H](C)OC(=O)C1(c2nc3c(OC)ccc(-c4ccc5c(c4)COC5=O)n3n2)CC1", "values": [{"measurement": "half-life at 0.1 µM", "setting": "[1]", "value": 13, "unit": "min"}, {"measurement": "half-life at 1 µM", "setting": "[3]", "value": "> 720", "unit": "min"}, {"measurement": "CLint scaled at 0.5 µM", "setting": "[4]", "value": "> 200", "unit": "mL/min/kg"}, {"measurement": "Activity", "setting": "[21]", "value": "Toxic"}]}
